Assay results published in ChEMBL document CHEMBL4196148, “Antibacterial Prenylated Isoflavonoids from the Stems of Millettia extensa” (2018).
≈ marks a conversion by molar mass, not a printed value. Calls of active or inactive are those of the source. No cut-off for these calls is given here.

What was measured:
Salmonella typhimurium = assay: Antibacterial activity against Salmonella typhimurium TISTR 781 by 2-fold serial dilution method; format: functional, Salmonella enterica subsp. enterica serovar Typhimurium
In short: (§1)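 MICs determined following Clinical and Laboratory Standards Institute recommendations, reported in μg/mL.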

[1] = tested on: Staphylococcus epidermidis; assay: Antibacterial activity against Staphylococcus epidermidis ATCC 12228 by 2-fold serial dilution method; format: functional; in short: as §1
Pseudomonas aeruginosa = assay: Antibacterial activity against Pseudomonas aeruginosa TISTR 292 by 2-fold serial dilution method; format: functional; in short: as §1
Staphylococcus aureus [2] = assay: Antibacterial activity against Staphylococcus aureus TISTR 1466 by 2-fold serial dilution method; format: functional; in short: as §1
Bacillus subtilis [3] = assay: Antibacterial activity against Bacillus subtilis TISTR 008 by 2-fold serial dilution method; format: functional, Bacillus spizizenii; in short: as §1
[4] = tested on: Staphylococcus epidermidis; assay: Antibacterial activity against Staphylococcus epidermidis ATCC 12228 at >128 ug/ml by 2-fold serial dilution method; format: functional, organism-based; in short: as §1
Staphylococcus aureus [5] = assay: Antibacterial activity against Staphylococcus aureus TISTR 1466 at >128 ug/ml by 2-fold serial dilution method; format: functional, organism-based; in short: as §1
Bacillus subtilis [6] = assay: Antibacterial activity against Bacillus subtilis TISTR 008 at >128 ug/ml by 2-fold serial dilution method; format: functional, organism-based; conditions: Bacillus spizizenii; in short: as §1

Molecule | MIC (Salmonella typhimurium; Salmonella enterica) [µg/mL] | MIC [1] [µg/mL] | MIC (Pseudomonas aeruginosa) [µg/mL] | MIC (Staphylococcus aureus [2]) [µg/mL] | MIC (Bacillus subtilis [3]) [µg/mL] | MIC (Salmonella typhimurium; Salmonella enterica subsp. enterica serovar Typhimurium) [µg/mL] | Activity [4] | Activity (Staphylococcus aureus [5]) | Activity (Bacillus subtilis [6])
CC(C)=CCc1c2c(c(O)c3c(=O)c(-c4ccc(O)cc4)coc13)C=CC(C)(C)O2 [WARANGALONE] | 128 (≈ 316 µM) | 4 (≈ 9.89 µM) | 128 (≈ 316 µM) | 2 (≈ 4.94 µM) | 2 (≈ 4.94 µM) | – | – | – | –
CC(C)=CCc1c2c(c3occ(-c4ccc(O)cc4O)c(=O)c3c1O)C=CC(C)(C)O2 | 128 (≈ 304 µM) | 2 (≈ 4.76 µM) | 128 (≈ 304 µM) | 2 (≈ 4.76 µM) | 2 (≈ 4.76 µM) | – | – | – | –
GENTAMICIN | – | – | 2 | – | – | 0.25 | – | – | –
CC(C)=CCC1=C(O)c2c(occ(-c3ccc(O)cc3O)c2=O)C(CC=C(C)C)(CC=C(C)C)C1=O | 128 (≈ 261 µM) | 2 (≈ 4.08 µM) | 128 (≈ 261 µM) | 2 (≈ 4.08 µM) | 2 (≈ 4.08 µM) | – | – | – | –
Oc1ccc2c(c1)OC[C@H]1c3cc4c(cc3O[C@@H]21)OCO4 [MAACKIAIN] | 128 (≈ 450 µM) | – | 128 (≈ 450 µM) | – | – | – | inactive | inactive | inactive
C=C(C)[C@@H]1Cc2c(cc(O)c3c2O[C@H]2COc4cc(OC)c(OC)cc4[C@H]2C3=O)O1 | 128 (≈ 312 µM) | – | 128 (≈ 312 µM) | – | – | – | inactive | inactive | inactive
CN[C@H](CC(C)C)C(=O)N[C@H]1C(=O)N[C@@H](CC(N)=O)C(=O)N[C@H]2C(=O)N[C@H]3C(=O)N[C@H](C(=O)N[C@H](C(=O)O)c4cc(O)cc(O)c4-c4cc3ccc4O)[C@H](O)c3ccc(c(Cl)c3)Oc3cc2cc(c3O[C@@H]2O[C@H](CO)[C@@H](O)[C@H](O)[C@H]2O[C@H]2C[C@](C)(N)[C@H](O)[C@H](C)O2)Oc2ccc(cc2Cl)[C@H]1O [VANCOMYCIN] | – | 0.25 (≈ 0.173 µM) | – | 0.25 (≈ 0.173 µM) | 0.25 (≈ 0.173 µM) | – | – | – | –
COc1cc(OC)c(-c2coc3cc4c(c(O)c3c2=O)C=CC(C)(C)O4)cc1OC | 128 (≈ 312 µM) | – | 128 (≈ 312 µM) | – | – | – | inactive | inactive | inactive
CC(C)=CCc1c2c(c(O)c3c(=O)c(-c4ccc(O)cc4O)coc13)C=CC(C)(C)O2 | 128 (≈ 304 µM) | 2 (≈ 4.76 µM) | 128 (≈ 304 µM) | 2 (≈ 4.76 µM) | 2 (≈ 4.76 µM) | – | – | – | –
CC(C)=CCc1c2c(c(O)c3c(=O)c(-c4ccc(O)c(O)c4)coc13)C=CC(C)(C)O2 [AURICULASIN] | 128 (≈ 304 µM) | 4 (≈ 9.51 µM) | 128 (≈ 304 µM) | 4 (≈ 9.51 µM) | 8 (≈ 19 µM) | – | – | – | –
CC(C)=CCOc1ccc(-c2coc3cc4c(c(O)c3c2=O)C=CC(C)(C)O4)c(O)c1 | 128 (≈ 304 µM) | – | 128 (≈ 304 µM) | – | – | – | inactive | inactive | inactive
CC(C)=CCOc1ccc(-c2coc3cc4c(c(O)c3c2=O)C=CC(C)(C)O4)cc1 | 128 (≈ 316 µM) | – | 128 (≈ 316 µM) | – | – | – | inactive | inactive | inactive
